# An excerpt weighted towards active compounds, which were near 3.7% of everything screened.
# hERG rescue: shields human hERG channel from block by proarrhythmic agents. Q12809. CHO-hERG, FluxOR thallium flux, dofetilide IC70 present. activation (rescue from dofetilide block), less the hit threshold, % at 10 µM. 310,000 tested, 0.51% active;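 active = activation above the mean of controls blocked by dofetilide plus 5 SD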;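 note: thallium influx through hERG after potassium depolarization seen as dye fluorescence rise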
# Kir21 inh: Kir2.1 (mouse) channel inhibition | P35561 | HEK293-Kir2.1, FluxOR thallium flux fluorescence; stronger effect = lower value | B-score at 10 µM | 310,000 tested, 0.85% active | AID 1672;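 active = fluorescence ratio B-score at or below minus 3 SD of library scores, with starting-brightness B-score within 2 SD, cut at about -4.2 in these data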;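 note: channel flux triggered by added potassium and thallium sulfate stimulus; B-score of peak minus minimum fluorescence over baseline after thallium stimulus; more negative B-score means stronger Kir2.1 block with less thallium influx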
# KCNK9 inh: inhibitors of human KCNK9 two-pore domain potassium channel; Q9NPC2; HEK293 KCNK9, FluxOR thallium flux fluorescence; stronger effect = lower value; 310,000 tested, 1.2% active; B-score at 10 µM;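 active = ratio B-score over 3 SD below the library mean, with starting fluorescence within 5 SD of its mean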;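 note: negative B-score means less thallium flux so channel inhibition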
# KCNK3 block: human KCNK3 channel inhibition, primary screen. O14649. CHO-KCNK3 thallium flux, FluxOR fluorescence; stronger effect = lower value. B-score at 10 µM. 340,000 tested, 0.84% active. AID 602410;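 active = B-score under library mean minus 4 SD, starting fluorescence ratio at most library mean plus 5 SD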;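 note: more negative B-score means stronger inhibition of thallium flux through KCNK3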
# KCNQ1 pot: potentiators or activators of human KCNQ1 potassium channel; P51787; CHO-K1 KCNQ1, thallium flux FluxOR fluorescence; stronger effect = higher value; B-score at 10 µM; 310,000 tested, 0.35% active;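 active = fluorescence ratio B-score, a plate-corrected score, at least three library SD, with initial intensity B-score within 5 SD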
#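 assay system = KCNQ1-transfected CHO-K1 cells | medium = assay buffer with matched DMSO | probe or stimulus = depolarizing K+/Tl+ stimulus, K2SO4 and Tl2SO4 each 12.5 mM in 5x stock | dosing = single dose | incubation = dye 90 min, compound 20 min, room temperature | detection = kinetic FluxOR fluorescence, 10 s baseline plus 110 s post-stimulus | evaluation = ratio B score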
# KCNQ1 block: blocks the human KCNQ1 potassium channel. P51787. CHO-K1 KCNQ1, FluxOR thallium flux fluorescence; stronger effect = higher value. 310,000 tested, 1.3% active. B-score at 10 µM;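 active = compounds whose thallium flux B-score, printed positive for inhibition, exceeds three library SD while starting fluorescence stays within three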;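 note: channel opened by potassium depolarization with thallium stimulus after 20 min compound exposure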
# KCNK9 block conf: human KCNK9 inhibitor confirmation. shares compounds with KCNK9 inh. HEK293 KCNK9 cells, FluxOR thallium flux fluorescence. inhibition, % at 10 µM. AID 492992. 4,900 tested, 43% active;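 active = thallium signal inhibited by more than 5 SD of the compound-free buffer control wells, on both duplicate plates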
# Kir21 sel: mouse Kir2.1 off-target activity of KCNK9 modulators; shares compounds with KCNK9 inh; Kir2.1 cells, FluxOR thallium flux fluorescence; inhibition, % at 10 µM; 4,900 tested, 4% active; AID 492993;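 active = thallium signal drop more than 5 SD beyond the mean of the no-compound control wells, seen in both duplicate plates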;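 note: signal is fluorescence rise after thallium addition divided by baseline fluorescence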
# KCNK9 uninduced: non-induced cell nonspecific activity of KCNK9 modulators. 4,900 tested, 40% active. shares compounds with KCNK9 inh. AID 492997. inhibition, % at 10 µM. non-induced KCNK9-HEK293, FluxOR thallium flux;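 active = thallium signal drop beyond 5 SD of the untreated control mean, on both duplicate plates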
# A number is an active result; 0 = inactive; - = not tested or not shown.
SMILES,hERG rescue,Kir21 inh,KCNK9 inh,KCNK3 block,KCNQ1 pot,KCNQ1 block,KCNK9 block conf,Kir21 sel,KCNK9 uninduced
CCc1cccc(NC(=O)Cn2c(=O)c3cccn3c3ccccc32)c1,0,0,0,0,0,0,-,-,-
COc1ccc(C2=NCCn3nc4ccccc4c32)cc1,-,-,-,0,-,-,-,-,-
C=CCOc1ccc(CN(C)Cc2nc3cc(C(F)(F)F)ccc3c(=O)[nH]2)cc1,0,0,0,0,0,0,0,0,0
O=C(C1COc2ccccc2O1)N1CCN(S(=O)(=O)c2ccccc2)CC1 (centres undefined),0,0,0,0,0,0,-,-,-
COc1ccc(NC(=O)CCNS(=O)(=O)c2cc(Br)cnc2N)cc1OC,0,0,0,0,0,0,-,-,-
O=C(NC(=S)NCCC1=CCCCC1)c1ccccc1Br,0,0,0,0,0,0,0,0,0
Cc1c(N=N/C(C(=O)Nc2ccccc2)=C(/O)c2ccccc2)c(=O)n(-c2ccccc2)n1C,0,0,-9.1,0,0,9,0,0,46%
CCCOc1ccc(CNC(=O)c2ccc3c(c2)N(CC)CCS3)cc1,0,0,0,0,0,0,0,0,0
CN(C)S(=O)(=O)N(CC(=O)N(Cc1ccccc1)Cc1ccccc1)c1ccccc1,0,0,0,0,0,0,-,-,-
CN(C)c1ccc2c(c1)Sc1cc(N(C)C)ccc1N2C(=O)c1ccccc1,0,0,0,0,0,6,0,0,0
O=C(OCC#CCSc1nnc(-c2ccc(Br)cc2)o1)c1cccs1,0,0,-12,0,0,0,0,0,40%
CC(=O)Nc1ccc(S(=O)(=O)NCC(=O)Nc2ccc3c(c2)OCO3)cc1,-,-,-,0,-,-,-,-,-
CC1CN(C(=O)c2ccc(COc3ccccc3Br)o2)CC(C)O1 (centres undefined),0,0,0,0,0,0,-,-,-
CCc1ccc(-c2csc3nc[nH]c(=O)c23)cc1,0,0,0,0,0,0,-,-,-
Oc1ccccc1N1CCN(c2nc(-c3cccs3)nc3ccccc23)CC1,0,0,-13,0,0,0,40%,0,28%
O=C(CC(Nc1ccc(F)cc1)c1ccccc1)c1ccccc1 (centres undefined),0,0,-11,0,0,0,0,0,0
COc1ccc2c(CC(=O)NNC(=O)c3ccc(O)cc3)coc2c1,-,-,-,0,-,-,-,-,-
CCCc1nc(SCc2ccccn2)c2c(=O)n(C)c(=O)n(C)c2n1,0,0,0,0,0,0,-,-,-
CCc1nc2c(s1)CCc1onc(-c3ccc(Cl)cc3)c1-2,0,0,-13,0,0,0,70%,0,38%
Cc1ccc(SCC2(O)CCN(S(=O)(=O)c3ccc(Cl)cc3)CC2)cc1,0,0,0,0,80,0,0,0,0
COC(=O)[C@]1(C)N[C@H](CN(C)S(=O)(=O)c2ccc(C)cc2)[C@@H]2C(=O)N(C)C(=O)[C@@H]21,-,-,-,0,-,-,-,-,-
CN1CSC2=C(C#N)C(c3cccc(OCc4ccccc4)c3)CC(=O)N2C1 (centres undefined),0,0,0,0,0,0,0,0,0
CC(=O)N1N=C(c2cccc(Cl)c2)OC1c1cccc([N+](=O)[O-])c1 (centres undefined),0,0,0,0,0,0,-,-,-
CCN(CC)S(=O)(=O)c1ccc(O)c(C(=O)OCC(=O)Nc2cc(C)c(C)cc2[N+](=O)[O-])c1,0,0,-11,0,0,0,32%,0,26%
